From ChEMBL document CHEMBL4706523, “Targeting topoisomerase II with trypthantrin derivatives: Discovery of 7-((2-(dimethylamino)ethyl)amino)indolo[2,1-b]quinazoline-6,12-dione as an antiproliferative agent and to treat cancer” (Eur J Med Chem, 2020)
Values after ≈ are worked out from the molar mass of the structure shown. Blank lines part the entries; values can stand above or below the compound they belong to. Active and inactive are the calls of the source. The calls are words filed in the database; no cut-off is given here.

Experiments:
[1] = target: T1, DNA topoisomerase 2-alpha (Homo sapiens, UniProt P11388); assay: Inhibition of human DNA topoisomerase 2alpha assessed as suppression of decatenation using catenated kinetoplast DNA as substrate up to 250 uM measured after 30 mins by SYBR safe DNA staining based staining-based agarose gel electrophoresis method; details: dose microM <=250, time 30.0 min
T1 sequence (P11388 whole entry): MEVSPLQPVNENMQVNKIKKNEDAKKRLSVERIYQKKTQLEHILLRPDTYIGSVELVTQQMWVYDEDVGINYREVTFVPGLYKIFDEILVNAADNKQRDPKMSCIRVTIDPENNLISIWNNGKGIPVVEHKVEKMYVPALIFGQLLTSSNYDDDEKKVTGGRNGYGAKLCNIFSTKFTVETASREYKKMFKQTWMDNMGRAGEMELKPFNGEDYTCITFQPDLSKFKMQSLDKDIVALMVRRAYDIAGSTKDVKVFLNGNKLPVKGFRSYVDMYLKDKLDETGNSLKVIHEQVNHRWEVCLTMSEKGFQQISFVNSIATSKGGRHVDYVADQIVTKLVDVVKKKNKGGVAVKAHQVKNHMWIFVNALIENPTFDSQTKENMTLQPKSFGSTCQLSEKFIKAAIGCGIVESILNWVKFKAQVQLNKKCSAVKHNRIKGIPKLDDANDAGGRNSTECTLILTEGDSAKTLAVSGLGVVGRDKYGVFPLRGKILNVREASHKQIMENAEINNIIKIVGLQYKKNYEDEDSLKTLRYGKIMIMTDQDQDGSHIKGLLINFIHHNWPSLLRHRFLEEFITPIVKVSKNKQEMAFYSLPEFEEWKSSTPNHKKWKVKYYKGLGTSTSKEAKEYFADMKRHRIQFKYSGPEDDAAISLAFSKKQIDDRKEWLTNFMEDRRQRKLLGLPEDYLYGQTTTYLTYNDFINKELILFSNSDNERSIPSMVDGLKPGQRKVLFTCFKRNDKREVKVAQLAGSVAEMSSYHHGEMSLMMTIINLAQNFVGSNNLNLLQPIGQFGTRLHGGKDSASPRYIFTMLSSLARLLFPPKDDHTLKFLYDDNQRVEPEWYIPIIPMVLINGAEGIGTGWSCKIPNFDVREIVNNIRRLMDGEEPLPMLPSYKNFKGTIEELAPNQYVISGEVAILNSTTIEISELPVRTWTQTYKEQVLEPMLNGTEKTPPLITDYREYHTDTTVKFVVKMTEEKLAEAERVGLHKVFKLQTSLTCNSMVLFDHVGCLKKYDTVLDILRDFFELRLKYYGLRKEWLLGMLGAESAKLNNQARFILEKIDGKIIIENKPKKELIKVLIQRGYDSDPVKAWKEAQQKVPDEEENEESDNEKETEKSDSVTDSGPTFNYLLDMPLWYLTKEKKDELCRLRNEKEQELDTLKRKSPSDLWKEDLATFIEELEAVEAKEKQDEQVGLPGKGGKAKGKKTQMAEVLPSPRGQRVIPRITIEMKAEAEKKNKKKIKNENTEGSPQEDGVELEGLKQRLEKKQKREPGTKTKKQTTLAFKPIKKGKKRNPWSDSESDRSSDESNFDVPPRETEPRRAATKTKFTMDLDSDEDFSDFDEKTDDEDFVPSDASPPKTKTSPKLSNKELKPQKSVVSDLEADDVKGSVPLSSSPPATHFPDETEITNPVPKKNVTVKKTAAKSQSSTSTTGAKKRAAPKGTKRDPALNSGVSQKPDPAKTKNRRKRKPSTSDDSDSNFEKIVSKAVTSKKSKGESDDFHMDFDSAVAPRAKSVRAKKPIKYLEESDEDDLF
Outline: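 Human topoII α decatenation kit reaction, with compound or DMSO vehicle at 5% DMSO final. Incubated 30 min at 37°C, products resolved on 1% agarose with SYBR safe stain. IC50 from four-parameter nonlinear regression, mean ± SD of two independent assays. Tested up to 250 μM.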

[2] = test system: CCRF-CEM; assay: Induction of G2/M cell cycle arrest in human CCRF-CEM cells assessed as increase in cyclin B1 expression at 8 uM by flow cytometric analysis; format: functional, cell-based; details: time 6-24 hrs, TDE = time-dependent effect
Outline: (§1)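 CCRF-CEM exposed to 8 μM for 6, 9, 16 and 24 h. 1×10⁶ cells were fixed in 2% paraformaldehyde, permeabilised in 90% methanol, and stained 30 min with anti-cyclin A or anti-cyclin B1 (1:50), then with secondary (1:200), then PI/RNase A. Flow cytometric MFI was taken in PI-gated G2-M cells and normalised to untreated G2-M cells.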

[3] = target: T1, DNA topoisomerase 2-alpha; assay: Potency index, ratio of etoposide IC50 to test compound IC50 for inhibition of human DNA topoisomerase 2alpha
[4] = test system: CCRF-CEM; assay: Induction of cell cycle arrest in human CCRF-CEM cells assessed as decrease in accumulation at G0-G1 phase for 24 hrs by flow cytometric analysis; format: functional, cell-based; details: dose 8.0 µM
Outline: (§2)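 CCRF-CEM seeded at 0.25x10⁶ cells/mL and treated 24h. Cells were fixed/permeabilised in 70% ethanol for at least 1h, then stained with PI 10 μg/mL plus RNase A 100 μg/mL for 20 min at room temperature in the dark. DNA content was read by flow cytometry, with at least 10000 events, to give subG0, G0-G1, S and G2-M fractions.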

[5] = test system: HL-60; assay: Antiproliferative activity against human HL-60 cells assessed as reduction in cell viability after 72 hrs by eosin exclusion dye based light microscopic method; format: functional
Outline: (§3)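 Suspension leukaemia lines grown in RPMI with 4.5 g/L glucose, 2 mM glutamine, penicillin/streptomycin and 10% heat-inactivated FBS (HL-60 in 20% FBS). Seeded at 0.25x10⁶ cells/mL (Jurkat, CCRF-CEM, CEM/C2) or 0.125x10⁶ cells/mL (HL-60). Treated 72h at 0–64 μM, 37°C, 5% CO₂. Viable cells counted by eosin exclusion in a Bürker chamber, normalised to untreated cells. IC50 from non-linear regression, at least triplicate.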

[6] = species: Homo sapiens; assay: Selectivity ratio of IC50 for antiproliferative activity against human CCRF-CEM cells to IC50 for antiproliferative activity against human MCF7 cells; format: cell-based
[7] = test system: CCRF-CEM; assay: Induction of cell cycle arrest in human CCRF-CEM cells assessed as increase in accumulation at G2/M phase for 24 hrs by flow cytometric analysis; format: functional, cell-based; details: dose 8.0 µM; outline: as §2
[8] = test system: CCRF-CEM; assay: Antiproliferative activity against human CCRF-CEM cells assessed as reduction in cell viability at 4 uM after 24 hrs by eosin exclusion dye based light microscopic method
[9] = species: Homo sapiens; assay: Selectivity ratio of IC50 for antiproliferative activity against human HT-29 cells to IC50 for antiproliferative activity against human Jurkat cells; format: cell-based
[10] = test system: CCRF-CEM; assay: Inhibition of DNA topoisomerase 2 in human CCRF-CEM cells assessed as increase in gamma-H2Ax expression at 8 uM after 1 to 16 hrs by flow cytometric analysis; format: cell-based; details: time 1-16 hrs
Outline: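 CCRF-CEM exposed to 8 μM for 1, 2, 3, 5 and 16 h. Cells were fixed in 2% paraformaldehyde, permeabilised in 90% methanol, and stained with anti-γ-H2AX (1:40) then secondary (1:200), with PI/RNase A counterstain. γ-H2AX immunofluorescence was read by flow cytometry per cell-cycle phase and expressed as delta γ-H2AX.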

[11] = test system: CCRF-CEM; assay: Induction of G2/M cell cycle arrest in human CCRF-CEM cells assessed as increase in cyclin A expression at 8 uM after 6 to 24 hrs by flow cytometric analysis; format: functional, cell-based; details: time 6-24 hrs; outline: as §1
[12] = target: T1, DNA topoisomerase 2-alpha; assay: Poison activity at human DNA topoisomerase 2 alpha assessed as stabilization of cleavage complex using PBR322 as substrate incubated for 15 mins by ethidium bromide staining based agarose gel electrophoresis method
[13] = test system: CCRF-CEM; assay: Induction of cell cycle arrest in human CCRF-CEM cells assessed as accumulation at G2/M phase at 8 uM for 24 hrs by flow cytometric analysis (reference value: 27%); format: functional; outline: as §2
[14] = species: Homo sapiens; assay: Selectivity ratio of IC50 for antiproliferative activity against human HT-29 cells to IC50 for antiproliferative activity against human MCF7 cells; format: cell-based
[15] = test system: CEM/C2; assay: Antiproliferative activity against human CEM/C2 cells assessed as reduction in cell viability after 72 hrs by eosin exclusion dye based light microscopic method; format: functional; outline: as §3
[16] = Solubility of compound in water; format: physicochemical
Outline: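 Samples were stirred for 24 h at 25°C, centrifuged, and supernatants filtered through 0.45 μm PTFE and diluted. Concentration was taken from UV absorbance against a four-point calibration line in PBS with 2% DMSO, and reported as μg/mL.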

[17] = test system: MCF7; assay: Antiproliferative activity against human MCF7 cells assessed as reduction in cell viability after 72 hrs by 4-methylumbelliferyl heptanoate (MUH) fluorescence assay
[18] = target: T1, DNA topoisomerase 2-alpha; assay: Inhibition of human DNA topoisomerase 2alpha assessed as suppression of decatenation using catenated kinetoplast DNA as substrate measured after 30 mins by SYBR safe DNA staining based staining-based agarose gel electrophoresis method
Outline: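 Human topoII α decatenation kit reaction, with compound or DMSO vehicle at 5% DMSO final. Incubated 30 min at 37°C, products resolved on 1% agarose with SYBR safe stain. IC50 from four-parameter nonlinear regression, mean ± SD of two independent assays.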

[19] = species: Homo sapiens; assay: Selectivity ratio of IC50 for antiproliferative activity against human HL-60 cells to IC50 for antiproliferative activity against human MCF7 cells; format: cell-based
[20] = test system: CCRF-CEM; assay: Induction of cell death in human CCRF-CEM cells assessed as increase in fragmented DNA at 4 to 8 uM after 24 hrs followed by compound wash out further incubated for 24 hrs by flow cytometric analysis; format: functional, cell-based; details: dose 4-8 µM
Outline: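 Recovery design: CCRF-CEM were treated 24h, then medium was removed by centrifugation, cells were PBS-washed and cultured a further 24h in drug-free complete medium. Cells were then fixed in 70% ethanol and stained with PI 10 μg/mL plus RNase A 100 μg/mL. Flow cytometry scored subG0 cells, those with fragmented DNA, from at least 10000 events.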

[21] = species: Homo sapiens; assay: Selectivity ratio of IC50 for antiproliferative activity against human HL-60 cells to IC50 for antiproliferative activity against human Jurkat cells; format: cell-based
[22] = species: Homo sapiens; assay: Selectivity ratio of IC50 for antiproliferative activity against human DLD-1 cells to IC50 for antiproliferative activity against human Jurkat cells; format: cell-based
[23] = species: Homo sapiens; assay: Selectivity ratio of IC50 for antiproliferative activity against human CEM/C2 cells to IC50 for antiproliferative activity against human Jurkat cells; format: cell-based
[24] = test system: CCRF-CEM; assay: Antiproliferative activity against human CCRF-CEM cells assessed as reduction in cell viability after 72 hrs by eosin exclusion dye based light microscopic method; format: functional; details: for IC50: 72 h; for GI50: time 72 hrs; outline: as §3
[25] = test system: HT-29; assay: Antiproliferative activity against human HT29 cells assessed as reduction in cell viability after 72 hrs by 4-methylumbelliferyl heptanoate (MUH) fluorescence assay
[26] = test system: DLD-1; assay: Antiproliferative activity against human DLD-1 cells assessed as reduction in cell viability after 72 hrs by 4-methylumbelliferyl heptanoate (MUH) fluorescence assay
[27] = species: Homo sapiens; assay: Selectivity ratio of IC50 for antiproliferative activity against human DLD-1 cells to IC50 for antiproliferative activity against human MCF7 cells; format: cell-based
[28] = species: Homo sapiens; assay: Selectivity ratio of IC50 for antiproliferative activity against human CCRF-CEM cells to IC50 for antiproliferative activity against human Jurkat cells; format: cell-based
[29] = species: Homo sapiens; assay: Selectivity ratio of IC50 for antiproliferative activity against human CEM/C2 cells to IC50 for antiproliferative activity against human MCF7 cells; format: cell-based
[30] = test system: Jurkat; assay: Antiproliferative activity against human Jurkat cells assessed as reduction in cell viability after 72 hrs by eosin exclusion dye based light microscopic method; format: functional; outline: as §3
[31] = test system: CCRF-CEM; assay: Potency index, ratio of tryp-tanthrin IC50 to test compound IC50 for antiproliferative activity against human CCRF-CEM cells; format: functional

SMILES: O=C1c2c(N3CCOCC3)cccc2-n2c1nc1ccccc1c2=O
inhibition [1]: inactive

SMILES: O=C1c2ccc(N3CCOCC3)cc2-n2c1nc1ccccc1c2=O
inhibition [1]: inactive

SMILES: CCN(CC)c1cccc2c1C(=O)c1nc3ccccc3c(=O)n1-2
inhibition [1]: inactive

SMILES: CN1CCN(c2cccc3c2C(=O)c2nc4ccccc4c(=O)n2-3)CC1
IC50 [18]: 114 µM

SMILES: O=C1c2ccccc2-n2c1nc1ccccc1c2=O [TRYPTANTHRIN]
inhibition [1]: inactive
solubility ([16]; buffer): 91.02 µM (≈ 22.6 µg/mL)
IC50 [24]: 44.4 µM
GI50 [24]: 14.5 µM

SMILES: O=C1c2ccc(N3CCCCC3)cc2-n2c1nc1ccccc1c2=O
inhibition [1]: inactive

SMILES: CN1CCN(c2ccc3c(c2)-n2c(nc4ccccc4c2=O)C3=O)CC1
IC50 [18]: 138 µM

The next lines start with results.

Ratio IC50 [3]: 2.5
IC50 ([5]; HL-60, 72 h): 11.5 µM
solubility ([16]; water, read-out: solubility): 996 µM (≈ 333 µg/mL)
IC50 ([17]; MCF7, 72 h): 30.5 µM
IC50 [18]: 26.6 µM
IC50 [24]: 8.26 µM
GI50 [24]: 1.36 µM
IC50 ([25]; HT-29, 72 h): 9.4 µM
IC50 ([26]; DLD-1, 72 h): 7.13 µM
IC50 [30]: 18.2 µM
SMILES: CN(C)CCNc1cccc2c1C(=O)c1nc3ccccc3c(=O)n1-2
Activity [2]: Tde
Activity [4]: Dose-dependent effect
Activity [5]: Dose-dependent effect
Ratio IC50 [6]: 3
Activity [7]: Dose-dependent effect
Activity [8]: Active
Ratio IC50 [9]: 2
inhibition [10]: Active
Activity [11]: inactive
Activity [12]: inactive
Activity [13]: 78%
Ratio IC50 [14]: 3
Activity [15]: Dose-dependent effect
IC50 ([15]; CEM/C2, 72 h): 9.16 µM
Activity [17]: Dose-dependent effect
Ratio IC50 [19]: 3
Activity [20]: Active
Ratio IC50 [21]: 2
Ratio IC50 [22]: 2
Ratio IC50 [23]: 2
Activity [24]: Dose-dependent effect
Activity [25]: Dose-dependent effect
Activity [26]: Dose-dependent effect
Ratio IC50 [27]: 3
Ratio IC50 [28]: 2
Ratio IC50 [29]: 3
Activity [30]: Dose-dependent effect
Ratio IC50 [31]: 5

inhibition [1]: inactive
SMILES: CCN(CC)c1ccc2c(c1)-n1c(nc3ccccc3c1=O)C2=O

inhibition [1]: inactive
SMILES: O=C1c2c(NCCO)cccc2-n2c1nc1ccccc1c2=O

inhibition [1]: inactive
SMILES: O=C1c2c(N3CCCCC3)cccc2-n2c1nc1ccccc1c2=O
